Data set [1] can be described thus: Antioxidative activity assessed as DPPH radical scavenging activity at 93.9 uM. In kind it is physicochemical.
A short description of data set [2]: Antioxidative activity assessed as superoxide anion radical scavenging activity at 90.9 uM. In kind it is physicochemical.
A short description of data set [3]: Antioxidative activity assessed as ABTS cation radical scavenging activity at 108.3 uM. In kind it is physicochemical.
For the next data set, the system named is Bacillus subtilis. As to the kind of experiment: Antimicrobial activity against Bacillus subtilis 1.079 assessed as inhibition of microbial growth incubated at 37 degC for 24 hrs. Type of data set: functional. As to conditions: Bacillus subtilis, 1.079, 24 h. Summed up:
(§1)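 MIC by tube broth dilution in MHB. Samples were dissolved in DMSO, with final DMSO no more than 5% (v/v). Final dilutions ran from 50 to 0.19 μg/mL, with final bacteria at 1 × 10^8 CFU/mL. Tubes were incubated at 37 °C for 24 h. MIC was taken as the lowest concentration inhibiting visible growth.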

The next data set has as its system Escherichia coli. As to the kind of experiment: Antimicrobial activity against Escherichia coli 1.044 assessed as inhibition of microbial growth incubated at 37 degC for 24 hrs. Type of data set: functional. Conditions: Escherichia coli, 1.044, 24 h. An outline of the steps: as §1
Data set [4] can be described thus: Antioxidative activity assessed as ABTS cation radical scavenging activity. Type of data set: physicochemical.
In data set [5] the test system is Aspergillus niger. As to the kind of experiment: Antimicrobial activity against Aspergillus niger assessed as inhibition of microbial growth incubated up to 100 ug/mL at 31 degC for 72 hrs. In kind it is functional, organism-based. Summed up:
(§2)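 Oxford cup diffusion on agar plates of potato extract 20% (w/v, boiled 20 min), dextrose 20.0 g/L and agar 17 g/L, inoculated with the test fungus. Plates were incubated at 31 °C for 72 h.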

For data set [6], the system named is Candida albicans. As to the kind of experiment: Antimicrobial activity against Candida albicans assessed as inhibition of microbial growth up to 100 ug/mL incubated at 31 degC for 72 hrs. Type of data set: functional, organism-based. Summed up: as §2
Data set [7] can be described thus: Antioxidative activity assessed as superoxide anion radical scavenging activity at 61.3 uM. In kind it is physicochemical.
The test system of data set [8] is Saccharomyces cerevisiae. Description: Antimicrobial activity against Saccharomyces cerevisiae assessed as inhibition of microbial growth up to 100 ug/mL incubated at 31 degC for 72 hrs. Type of data set: functional, organism-based. An outline of the steps: as §2
Data set [9] concerns Fusarium oxysporum f. sp. vasinfectum. As to the kind of experiment: Antimicrobial activity against Fusarium vasinfectum assessed as inhibition of microbial growth up to 100 ug/mL incubated at 31 degC for 72 hrs. In kind it is functional, organism-based. Summed up: as §2
A short description of data set [10]: Antioxidative activity assessed as DPPH radical scavenging activity. In kind it is physicochemical. (Loss of DPPH colour is used to gauge radical scavenging.)
Data set [11] concerns Fusarium graminearum. Description: Antimicrobial activity against Fusarium graminearum assessed as inhibition of microbial growth up to 100 ug/mL incubated at 31 degC for 72 hrs. Type of data set: functional, organism-based. Summed up: (§3)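 Oxford cup diffusion assay on agar plates of potato extract 20% (w/v, boiled 20 min), dextrose 20.0 g/L and agar 17 g/L, seeded with the fungal strain. Plates incubated at 31 °C for 72 h.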

For data set [12], the system named is Candida albicans. Description: Antimicrobial activity against Candida albicans assessed as inhibition of microbial growth up to 200 ug/mL incubated at 31 degC for 72 hrs. Type of data set: functional, organism-based. Summed up: as §3
Data set [13] has as its system Fusarium graminearum. Description: Antimicrobial activity against Fusarium graminearum assessed as inhibition of microbial growth up to 200 ug/mL incubated at 31 degC for 72 hrs. In kind it is functional, organism-based. Summed up:
as §3

Data set [14] relates to Fusarium oxysporum f. sp. vasinfectum. As to the kind of experiment: Antimicrobial activity against Fusarium vasinfectum assessed as inhibition of microbial growth up to 200 ug/mL incubated at 31 degC for 72 hrs. In kind it is functional, organism-based. Summed up: as §3
In data set [15] the test system is Saccharomyces cerevisiae. Description: Antimicrobial activity against Saccharomyces cerevisiae assessed as inhibition of microbial growth up to 200 ug/mL incubated at 31 degC for 72 hrs. In kind it is functional, organism-based. Summed up: as §3
Data set [16] has as its system Aspergillus niger. Description: Antimicrobial activity against Aspergillus niger assessed as inhibition of microbial growth incubated up to 200 ug/mL at 31 degC for 72 hrs. Type of data set: functional, organism-based. An outline of the steps:
as §3

Data set [17] is described as follows: Antioxidative activity assessed as superoxide anion radical scavenging activity at 88.3 uM. Type of data set: physicochemical.
Data set [18] can be described thus: Antioxidative activity assessed as ABTS cation radical scavenging activity at 103.7 uM. In kind it is physicochemical.
Data set [19] can be described thus: Antioxidative activity assessed as DPPH radical scavenging activity at 89.9 uM. Type of data set: physicochemical.
A short description of data set [20]: Antioxidative activity assessed as superoxide anion radical scavenging activity. In kind it is physicochemical.

A word on the MIC: it is the smallest concentration in the dilution series that meets the test's criterion for growth inhibition. A word on the IC50: it is the concentration that inhibits the measured activity by half.

Activity calls are given as the source filed them.

Take `CN1C(=O)C2=CC3(n4cc(C[C@@]56SSSS[C@@](CO)(C(=O)N5C)N(C)C6=O)c5ccccc54)c4ccccc4N[C@@H]3N2C(=O)C1CO` (some centres undefined): the “inhibition (INH)” value in data set [1] was less than 10%; in [2] it was 14.8%; in data set [3] it was less than 20%. Also, the MIC in the data set with Bacillus subtilis is 25 µg/mL; with Escherichia coli it was greater than 50 µg/mL.
Take `CC(C)=CCc1ccc2[nH]cc(C3=C(O)C(=O)C(O)(c4c[nH]c5ccc(CC=C(C)C)cc45)C(=O)C3=O)c2c1` (centres undefined): the IC50 in data set [4] was 45.2 µM; in [10] it was 144 µM. The “growth inhibition (GI)” value (with Aspergillus niger [5]; with Candida albicans [6]; in the data set on Saccharomyces cerevisiae [8]; in data set [9]; in the data set on Fusarium graminearum [11]) was “inactive” each time. Moreover, the “inhibition (INH)” value in data set [7] was 30.4%. In addition, the MIC in the data set on Bacillus subtilis was 50 µg/mL; in the data set with Escherichia coli, greater than 50 µg/mL.
For the compound `O=C1O[C@H]([C@@H](O)CO)C(O)=C1O` [ASCORBIC ACID], the IC50 in data set [4] came out at 0.01 µM; in [10], 0.02 µM.
In the case of `CN1C(=O)[C@]2(Cc3cn([C@]45C[C@@]67SS[C@@](CO)(C(=O)N6[C@H]4Nc4ccccc45)N(C)C7=O)c4ccccc34)SS[C@@]1(CO)C(=O)N2C` [CHETOMIN], the “inhibition (INH)” value is listed as less than 10% in [1], 18.1% in data set [2] and less than 20% in data set [3]. For the same compound, the “growth inhibition (GI)” value (in the data set on Candida albicans [12]; with Fusarium graminearum [13]; in data set [14]; with Saccharomyces cerevisiae [15]; in the data set with Aspergillus niger [16]) was “inactive” in each case. For the same compound, the MIC in the data set on Bacillus subtilis was 0.78 µg/mL; with Escherichia coli, greater than 50 µg/mL.
`CN1C(=O)[C@]2(Cc3cn([C@]45C[C@@]67SSS[C@@](CO)(C(=O)N6[C@H]4Nc4ccccc45)N(C)C7=O)c4ccccc34)SS[C@@]1(CO)C(=O)N2C` [CHETOSEMINUDIN A]: the figures for the “inhibition (INH)” value in [17], in [18] and in data set [19] were 51.5%, less than 20% and less than 10%, respectively. Besides, the MIC in the data set with Bacillus subtilis is 0.78 µg/mL; in the data set with Escherichia coli it was greater than 50 µg/mL.
Turning to `O=c1cc(-c2ccc(O)c(O)c2)oc2cc(O)cc(O)c12` [LUTEOLIN], in data set [20], the IC50 is 22.3 µM.
For `COc1cccc(OC)c1C(=O)N[C@@H]1C(=O)N2[C@@H]1SC(C)(C)[C@@H]2C(=O)O` [METHICILLIN], in the data set with Bacillus subtilis, the MIC was found to be 0.78 µg/mL.
